Screens deposited in PubChem BioAssay by several laboratories.
Most compounds without a hit are left out; they make up all but 1.5% or so of the library.
Platelet DG rel = modulates dense granule release in human platelets; human platelet-rich plasma, SFLLRN dense granule ATP release, luminescence; inhibition, %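 (compounds screened at 7.5 µM in platelet-rich plasma)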; actives 0.22% (n = 300,000); AID 1663;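 active = mean replicate score, as percent of positive control, at or above 50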
Myeloid diff MLP = promotes myeloid progenitor differentiation. AID 624256. calls only at 10 µM. actives 1% (n = 360,000). ER-HoxA9 myeloid progenitors, lysozyme-GFP differentiation, flow cytometry;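 active = normalized GFP-positive differentiation at or above the plate's own cutoff, the solvent-only control mean plus 3 SD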;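 note: cells exposed to compound for four days before flow analysis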
VLA-4 inh = inhibition in a human VLA-4 binding assay; AID 2557; actives 0.2% (n = 330,000); inhibition, % (about 7 µM as worked out from the volumes in the protocol); VLA-4 expressing cells, ligand binding flow cytometry; in the data active = inhibition above about 50%
Target sequence (P13612 whole entry, looked up): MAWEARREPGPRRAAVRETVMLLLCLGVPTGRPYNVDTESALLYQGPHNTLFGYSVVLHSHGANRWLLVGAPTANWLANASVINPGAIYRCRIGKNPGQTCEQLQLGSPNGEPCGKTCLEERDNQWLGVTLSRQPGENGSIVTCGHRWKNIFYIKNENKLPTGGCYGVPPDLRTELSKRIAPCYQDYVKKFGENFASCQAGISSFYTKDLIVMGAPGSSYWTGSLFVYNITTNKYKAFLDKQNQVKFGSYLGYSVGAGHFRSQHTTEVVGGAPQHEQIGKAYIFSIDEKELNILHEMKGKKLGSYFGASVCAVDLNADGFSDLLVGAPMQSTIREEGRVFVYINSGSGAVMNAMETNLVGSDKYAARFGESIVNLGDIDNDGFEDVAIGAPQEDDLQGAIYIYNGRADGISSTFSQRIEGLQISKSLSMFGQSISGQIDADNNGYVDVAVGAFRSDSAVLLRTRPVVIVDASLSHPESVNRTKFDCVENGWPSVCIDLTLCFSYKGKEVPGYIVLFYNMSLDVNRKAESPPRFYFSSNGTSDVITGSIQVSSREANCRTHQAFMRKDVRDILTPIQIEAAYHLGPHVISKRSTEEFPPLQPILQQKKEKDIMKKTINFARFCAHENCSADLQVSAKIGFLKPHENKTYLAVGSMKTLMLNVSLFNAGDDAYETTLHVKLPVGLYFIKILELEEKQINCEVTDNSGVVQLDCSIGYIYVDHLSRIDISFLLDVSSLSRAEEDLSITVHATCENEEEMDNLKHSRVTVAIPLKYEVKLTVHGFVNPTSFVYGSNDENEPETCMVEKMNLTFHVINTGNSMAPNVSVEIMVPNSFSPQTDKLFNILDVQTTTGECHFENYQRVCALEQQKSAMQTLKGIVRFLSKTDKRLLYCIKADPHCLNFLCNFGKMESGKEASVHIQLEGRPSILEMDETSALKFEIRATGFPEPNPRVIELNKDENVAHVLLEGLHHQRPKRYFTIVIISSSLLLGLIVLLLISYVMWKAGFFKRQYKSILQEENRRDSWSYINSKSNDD
SENP1 inh = inhibitors of human SENP1 SUMO protease catalytic domain. Q9P0U3. recombinant SENP1 catalytic domain, CyPet-SUMO1-YPet FRET cleavage. inhibition, % at 10 µM. actives 0.21% (n = 360,000);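 active = inhibition at least 30% at 10 µM, raw YFP signal under a set limit, fluorescence ratio 0.5 to 1.5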;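 note: 0% = enzyme with DMSO and 100% = no enzyme wells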
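Material: hSENP1 catalytic domain, recombinant; medium: Tris pH 8 with BME, BSA, NP40 and catalase; compound: single concentration of 10 µM compound, 0.5% DMSO final; technique: FRET read of cyan and yellow fluorescence; timing: 50 min enzyme reaction, room temperature, light-protected; reagent: SFCypet-SUMO1-SFYpet substrate at 25 nM; control set: no-enzyme low, enzyme-DMSO high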
* hit, by the source's call; i = inactive; ? = inconclusive; . = not tested or not shown; + = active, no number.

SMILES	Platelet DG rel	Myeloid diff MLP	VLA-4 inh	SENP1 inh
COc1ccc(C(=O)Nc2cccc(/C(C)=N/NC(=O)c3ccc([N+](=O)[O-])cc3)c2)cc1OC	7.2	+	-10.9	2.3
O=[N+]([O-])c1ccc(C[n+]2ccc(Cc3ccccc3)cc2)cc1	1.1	i	-3.6	-0.7
CC(C)S(=O)(=O)c1csc(C(=O)Nc2ccc(F)cc2)c1N	57.1*	i	7.2	0.4
CCC(C)NC(=O)C1CCC(CNS(=O)(=O)c2cccc3nsnc23)CC1 (stereo not given)	0.9	i	-1.2	2.0
Cc1ccc2cccc(NC(=S)NC(=O)c3ccnn3C)c2n1	-0.6	+	48.0	-3.0
C=CCSc1nnc(NC(=O)c2c(CC)noc2C)s1	-5.8	i	18.8	2.8
N#Cc1ccsc1NC(=O)CSc1ncnc2ccccc12	9.2	+	13.1	-14.8
COc1ccc(Nc2nc(-c3c[nH]c4ccccc34)cs2)cc1	4.3	+	-9.9	-31.1
Cc1ccc(-c2noc(CCC(=O)NC3CCN(Cc4ccccc4)CC3)n2)cc1	-6.0	i	.	0.7
CC(C)(O)C#Cc1ccc(N2C(c3ccsc3)=Cc3ccc(F)cc3C2c2c[nH]c3ccc(C#N)cc23)cc1 (stereo not given)	.	+	.	-5.0
CCN(C(C)=O)c1ccc(Oc2nc(OC)cc(OC)n2)cc1	-2.5	i	0.0	-0.6
C[C@H](O)[C@@H]1C(=O)N2CCc3ccc(-c4cccc(F)c4)cc3[C@@H]2C[C@@H]1N(C)C(=O)Nc1ccccc1	.	i	.	-64.9
COc1cccc(C(O)c2nc(-c3cccc(C(C)C)c3)cs2)c1 (stereo not given)	.	i	.	1.2
O=S(=O)(NCCN1CCOCC1)c1ccc(Oc2ccccc2Cl)cc1	-6.4	+	-1.1	-0.1
N#CC(C#N)=C1c2cc(S(=O)(=O)NCCO)ccc2-c2ccc(S(=O)(=O)NCCO)cc21	-3.5	i	-16.4	32.9*
COc1cc(/C=C2/SC(=Nc3ccc(O)cc3)NC2=O)cc(OC)c1O	-13.9	+	-413.8	55.6
Nc1ncnc2c1ncn2C1OC(CO)C(O)C1O (stereo not given)	95.8*	i	-8.8	-0.7
CCN1C(=O)C(=CC=CN(C)c2ccccc2)SC1=S	.	+	.	-31.4
CC(=O)/C=C(/C)NC(Cc1c[nH]c2ccccc12)C(=O)O (stereo not given)	-1.8	i	-8.2	-3.4
O=C(CNS(=O)(=O)c1c(Cl)cccc1Cl)N1CCCCCC1	13.1	i	11.1	-1.1
O=c1[nH]cnc2c1ccn2C1OC(CO)C(O)C1O (stereo not given)	.	?	.	-0.2
CCSc1ncc(Cl)c(C(=O)Nc2ccccc2Cl)n1	-1.9	i	23.3	1.8
O=c1c[n+]([O-])c2ccccc2n1OCc1ccccn1	4.1	+	4.3	0.9
COc1cccc(NC(=O)CN(C)C(=O)CCNC(=O)c2ccccc2OC)c1	.	+	.	1.2
CCOC(=O)CN1C(=O)C2(OCCCO2)c2cc(Br)ccc21	-7.5	i	-1.8	1.9
SMILES	Platelet DG rel	Myeloid diff MLP	VLA-4 inh	SENP1 inh
CN1/C(=C\C=C2/SC(=S)NC2=O)C(C)(C)c2ccccc21	5.1	+	i	39.1
CC1(C)N=C(N)N=C(N)N1c1ccc(OCC(=O)N2CCOCC2)c(Cl)c1	.	+	.	1.7
CSCC[C@H](NC(=O)Nc1cccc(Br)c1)C(=O)O	20.1	+	-1.1	3.1
Cc1cc[n+](-c2[nH]c(=O)sc2/C=N/N=C(\[O-])c2ccccc2)cc1C	-0.7	i	.	39.7*
C[C@H](CO)N1C[C@H](C)[C@@H](CN(C)C(=O)Nc2ccc(C(F)(F)F)cc2)Oc2ccc(NS(=O)(=O)c3cn(C)cn3)cc2C1=O	.	+	-7.2	2.2
CCn1c2ccccc2c2cc(NC(=O)N3CCOCC3)ccc21	-0.4	i	-8.8	32.3*
COc1cccc(C2C3=C(N=c4s/c(=C\c5ccc(O)cc5)c(=O)n42)c2ccccc2CC3)c1OC (stereo not given)	-9.7	i	9.5	12.3
Cc1ccnc(NC(c2ccccc2O)c2oc(CO)cc(=O)c2O)c1 (stereo not given)	-3.3	i	-7.5	-22.6
CCOc1ccc(OCCSc2nc(C)cc(=O)[nH]2)cc1	-10.5	i	14.9	2.4
COc1ccc(-n2c(Cc3cccn3C)nnc2SCC(=O)Nc2ccccc2F)cc1	-1.9	i	32.7	-4.4
COc1ccc(S(=O)(=O)N2CCNCC2)cc1	13.5	i	15.6	1.0
Cc1c(C)c2ccc(OCC(=O)Nc3ccccn3)c(C)c2oc1=O	52.2*	i	-3.4	0.0
COC(=O)c1ccccc1COn1c(=O)c[n+]([O-])c2ccccc21	1.9	+	-4.0	6.1
Nc1ccc2c(c1)Nc1ccccc1CC2	-3.3	+	-3.6	4.2
OC(c1ccccc1)C(O)C(c1ccccc1)N1CCCCC1 (stereo not given)	.	i	.	1.6
C/C(CC(=O)NC(C)(C)C)=N\NC(N)=S	4.5	i	10.1	2.7
CCN(CC)CC(=O)Nc1ccc(-c2nc3cc(NC(=O)CN(CC)CC)ccc3o2)cc1	-1.0	i	-11.6	2.4
N#Cc1cccc(NC(=O)Cn2cnc(S(=O)(=O)N3CCCCC3)c2)c1	1.4	i	14.6	3.1
COc1cccc(CN(C)C(=O)CCNC(=O)c2ccc(Br)cc2)c1	-5.7	+	-7.8	0.4
COc1ccc(/C=N/NC(=O)CNC(=O)/C=C/c2ccccc2OC)cc1	15.3	+	17.3	-0.4
O=C(Nc1ccc(S(=O)(=O)NC2=NCCCCC2)cc1)c1cc(F)c(F)cc1Cl	.	i	.	2.2
COC(=O)c1ccc2c(c1)NC(=O)CS2	0.9	i	-5.9	-3.8
CCOc1ccc(CN(C)C(=O)[C@H](Cc2ccccc2)NC(=O)OCc2ccccc2)cc1OC	13.2	+	2.7	0.7
CCN(CC)c1ccc2c(Cl)c(Br)c(=O)oc2c1	9.6	+	.	-24.4
O=C(O)C(c1ccccc1)C1(O)CCC1 (stereo not given)	.	i	.	-1.2
SMILES	Platelet DG rel	Myeloid diff MLP	VLA-4 inh	SENP1 inh
C[C@H](CO)N1C[C@H](C)[C@@H](CN(C)C(=O)Nc2ccc(F)cc2)Oc2ccc(NS(C)(=O)=O)cc2C1=O	.	+	-0.7	1.8
O=C(NCCN1CCOCC1)c1cccc(S(=O)(=O)N2CCCCCC2)c1	-0.3	i	6.0	1.5
CCOC(=O)CCNC(=O)N1CCCC(N2CCN(c3ccc(OC)cc3)CC2)C1 (stereo not given)	5.6	i	4.5	-1.0
Cc1cccc(NC(=O)CCc2nc3sc4c(c3c(=O)[nH]2)CCCC4)c1	1.6	i	-10.1	-0.7
COC(=O)C1=CN(c2ccc3c(c2)OCO3)C(N)=C(C#N)C1c1ccccc1 (stereo not given)	.	+	.	-4.1
Cn1nc(-c2ccc(Cl)cc2)c2cc(C(=O)NCCCN3CCCC3)sc21	-3.3	+	32.6	-2.2
